Reference: ChEMBL document CHEMBL3870308, “Repurposing of a drug scaffold: Identification of novel sila analogues of rimonabant as potent antitubercular agents” (Eur J Med Chem, 2016)
≈ marks a conversion by molar mass, not a printed value.

Assays:
[1] = test system: Mycobacterium tuberculosis; experiment: Antitubercular activity against Mycobacterium tuberculosis H37Rv assessed as growth inhibition by Alamar-Blue assay; assay type: functional
[2] = Cytotoxicity against human HepG2 cells measured after 48 hrs by MTT assay; assay type: toxicity, cell-based
In short: (§1)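 Cells from ATCC grown in DMEM with 10% FBS at 37 °C in 5% CO2, harvested by trypsinization and seeded at 7500 cells per well. After 18 h, compound added at final 0.1, 1, 10 and 100 µM in triplicate. Plates incubated 48 h, then MTT for 60 min at 37 °C. Formazan dissolved in DMSO and read at 560 nm. Percent growth taken relative to control wells, with dose-response curves. Repeated three times, mean ± SD.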

[3] = Metabolic stability in human plasma at 50 uM measured after 60 mins by LC-MS/MS analysis; assay type: ADME, cell-free; settings: read-out: Stability
In short: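 Working solution at 50 µM in acetonitrile:water (1:1), from a 10 mM DMSO stock. 2 µL added to 98 µL of plasma and incubated 60 min at 37 °C. Quenched with methanol containing internal standard, centrifuged, and supernatant analysed by LC-MS/MS.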

[4] = Protein binding human plasma at 150 uM measured after 30 mins by equilibrium dialysis method; assay type: ADME, cell-free; settings: read-out: PPB (converted)
In short: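 Plasma spiked with 5 µL of 150 µM compound per 745 µL. Sampled at 0 h, then incubated 30 min at 37 °C. Rapid equilibrium dialysis of plasma against KH2PO4 buffer pH 7.4 for 4 h at 37 °C with shaking. Both chambers matrix-matched and precipitated with methanol containing tolbutamide internal standard. Analysed by LC-MS/MS.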

[5] = Cytotoxicity against human A549 cells measured after 48 hrs by MTT assay; assay type: toxicity, cell-based; in short: as §1
[6] = test system: Mycobacterium tuberculosis; experiment: Antimycobacterial activity against Mycobacterium tuberculosis by broth microdilution assay; assay type: functional
[7] = Cytotoxicity against human THP1 cells assessed as reduction in cell viability at =>3 uM measured after 48 hrs by MTT assay; assay type: toxicity, cell-based, THP-1; settings: read-out: INH
[8] = Cytotoxicity against mouse RAW cells assessed as reduction in cell viability at =>3 uM measured after 48 hrs by MTT assay; assay type: toxicity; settings: read-out: INH
[9] = Selectivity index, ratio of IC50 for human A549 cells to MIC for Mycobacterium tuberculosis H37Rv; assay type: toxicity, cell-based; settings: read-out: Ratio IC50
[10] = Selectivity index, ratio of IC50 for human HepG2 cells to MIC for Mycobacterium tuberculosis H37Rv; assay type: toxicity, cell-based; settings: read-out: Ratio IC50
[11] = Solubility of the compound at pH 4.5 by HPLC method; assay type: physicochemical; settings: buffer
In short: (§2)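 Compound diluted to a 5 mM DMSO working solution from a 10 mM stock. 5 µL added to 495 µL of buffer at the stated pH. Vortexed 5 min and centrifuged. Supernatant quantified by HPLC.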

[12] = Metabolic stability in mouse liver microsomes at 1 or 50 uM measured after 30 to 60 mins in presence of cofactor by LC-MS/MS analysis; assay type: ADME
In short: (§3)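 Stock 10 mM in DMSO, diluted to a 50 µM working solution in acetonitrile:water (1:1). 2 µL of this added to 98 µL of buffer, microsomes and cofactor. Incubated at 37 °C for 15, 30, 45 and 60 min. Stopped with methanol containing internal standard, vortexed and centrifuged. Supernatant analysed by LC-MS/MS.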

[13] = Solubility of the compound at pH 10.2 by HPLC method; assay type: physicochemical; settings: buffer; in short: as §2
[14] = Solubility of the compound at pH 7.4 by HPLC method; assay type: physicochemical; settings: buffer; in short: as §2
[15] = Metabolic stability in human liver microsomes at 1 or 50 uM measured after 30 to 60 mins in presence of cofactor by LC-MS/MS analysis; assay type: ADME; in short: as §3
[16] = Solubility of the compound at pH 1.2 by HPLC method; assay type: physicochemical; settings: buffer; in short: as §2
[17] = Solubility of the compound at pH 2.2 by HPLC method; assay type: physicochemical; settings: buffer; in short: as §2

SMILES	MIC [1] [mg/L]	IC50 at 48 h [2] [µM]	remaining at 1 h, 50 µM [3] [%]	fraction unbound at 0.5 h, 150 µM [4]	IC50 at 48 h [5] [µM]	selectivity ratio [9]	selectivity ratio [10]	also measured
CN(C)CCCNC(=O)c1cc(-c2ccc(Cl)cc2)n(-c2ccc(Cl)cc2)n1	25 (≈ 59.9 µM)	–	–	–	–	–	–	–
Cc1c(CN2CCN(C)CC2)cc(-c2ccc(Cl)cc2)n1-c1ccc(Cl)cc1	0.7 (≈ 1.69 µM)	71	100	0.0077	91.5	57.2	44.4	MIC [6]: 0.7 to 1.5 mg/L (≈ 1.69 to 3.62 µM); cytotoxicity at 48 h [7]: 40 to 60%; cytotoxicity at 48 h [8]: 40 to 60%
C[Si]1(C)CCN(Cc2nn(-c3ccc(Cl)cc3Cl)c(-c3ccc(Cl)cc3)c2CO)CC1	6.25 (≈ 12.6 µM)	30.4	88.1	0.0004	61.9	4.92	2.41	solubility [11]: 41.6 µM (≈ 20.6 µg/mL); Stability [12]: 3.7%; solubility [13]: 2.39 µM (≈ 1.18 µg/mL); solubility [14]: 5.31 µM (≈ 2.63 µg/mL); Stability [15]: 2.1%; solubility [16]: 44 µM (≈ 21.8 µg/mL); solubility [17]: 42.5 µM (≈ 21 µg/mL)
Cc1c(CN2CCNCC2)nn(-c2ccc(Cl)cc2Cl)c1-c1ccc(Cl)cc1	25 (≈ 57.4 µM)	–	–	–	–	–	–	–
Cc1c(CN2CCCCC2)nn(-c2ccc(Cl)cc2Cl)c1-c1ccc(Cl)cc1	12.5 (≈ 28.7 µM)	> 100	–	–	88.8	3.1	> 3.5	–
C[Si]1(C)CCN(C(=O)c2cc(-c3ccc(Cl)cc3)n(-c3ccc(Cl)cc3)n2)CC1	6.25 (≈ 14.1 µM)	59	89.7	0.0001	68.3	4.85	4.18	solubility [11]: 0.13 µM (≈ 0.0578 µg/mL); Stability [12]: 3.9%; solubility [13]: 1.28 µM (≈ 0.569 µg/mL); solubility [14]: 0.05 µM (≈ 0.0222 µg/mL); Stability [15]: 2.1%; solubility [16]: 0.16 µM (≈ 0.0711 µg/mL); solubility [17]: 0.18 µM (≈ 0.08 µg/mL)
Cc1c(C(=O)NN2CCCCC2)nn(-c2ccc(Cl)cc2Cl)c1-c1ccc(Cl)cc1 [RIMONABANT]	25 (≈ 53.9 µM)	–	–	–	–	–	–	–
COc1cccc2c1C(=O)c1c(O)c3c(c(O)c1C2=O)C[C@@](O)(C(=O)CO)C[C@@H]3O[C@H]1C[C@H](N)[C@H](O)[C@H](C)O1 [DOXORUBICIN]	–	5.34	–	–	5.32	–	–	–
Cc1c(C(=O)NN2CCN(C)CC2)nn(-c2ccc(Cl)cc2Cl)c1-c1ccc(Cl)cc1	25 (≈ 52.2 µM)	–	–	–	–	–	–	–
Cc1c(C(=O)N2CCNCC2)nn(-c2ccc(Cl)cc2Cl)c1-c1ccc(Cl)cc1	25 (≈ 55.6 µM)	–	–	–	–	–	–	–
NNC(=O)c1ccncc1 [ISONIAZID]	0.3 (≈ 2.19 µM)	–	–	–	–	–	–	–
Cc1c(CN2CC[Si](C)(C)CC2)nn(-c2ccc(Cl)cc2Cl)c1-c1ccc(Cl)cc1	1.17 (≈ 2.44 µM)	51.9	99.2	0.0005	54.2	31.9	30.5	solubility [11]: 34.2 µM (≈ 16.4 µg/mL); Stability [12]: 9.2%; solubility [13]: 10.9 µM (≈ 5.24 µg/mL); solubility [14]: 1.05 µM (≈ 0.503 µg/mL); cytotoxicity at 48 h [7]: 40 to 60%; cytotoxicity at 48 h [8]: 40 to 60%; Stability [15]: 18.5%; solubility [16]: 41 µM (≈ 19.6 µg/mL); solubility [17]: 40.6 µM (≈ 19.4 µg/mL)
O=C(c1cc(-c2ccc(Cl)cc2)n(-c2ccc(Cl)cc2)n1)N1CCNCC1	25 (≈ 62.3 µM)	–	–	–	–	–	–	–
C[Si]1(C)CCN(Cc2cc(-c3ccc(Cl)cc3)n(-c3ccc(Cl)cc3)n2)CC1	0.031 (≈ 0.072 µM)	21.4	100	0.0007	58.9	841	306	solubility [11]: 41.9 µM (≈ 18 µg/mL); Stability [12]: 6.3%; solubility [13]: 1.99 µM (≈ 0.857 µg/mL); solubility [14]: 3.72 µM (≈ 1.6 µg/mL); cytotoxicity at 48 h [7]: 40 to 60%; cytotoxicity at 48 h [8]: 40 to 60%; Stability [15]: 20.3%; solubility [16]: 43 µM (≈ 18.5 µg/mL); solubility [17]: 42.3 µM (≈ 18.2 µg/mL)
O=C1CCN(Cc2cc(-c3ccc(Cl)cc3)n(-c3ccc(Cl)cc3)n2)CC1	25 (≈ 62.5 µM)	–	–	–	–	–	–	–
CN1CCN(Cc2cc(-c3ccc(Cl)cc3)n(-c3ccc(Cl)cc3)n2)CC1	25 (≈ 62.3 µM)	–	–	–	–	–	–	–
CN(C)C(=O)c1cc(-c2ccc(Cl)cc2)n(-c2ccc(Cl)cc2)n1	25 (≈ 69.4 µM)	–	–	–	–	–	–	–
Cc1c(CNCc2ccccc2)nn(-c2ccc(Cl)cc2Cl)c1-c1ccc(Cl)cc1	6.25 (≈ 13.7 µM)	57.4	–	–	55.8	4.1	4.2	–
Cc1c(C(=O)NCCCN(C)C)nn(-c2ccc(Cl)cc2Cl)c1-c1ccc(Cl)cc1	25 (≈ 53.7 µM)	–	–	–	–	–	–	–
Cc1c(CN2CCN(C)CC2)nn(-c2ccc(Cl)cc2Cl)c1-c1ccc(Cl)cc1	12.5 (≈ 27.8 µM)	85	–	–	80.3	2.9	3.1	–
Cc1c(CN(C)C)nn(-c2ccc(Cl)cc2Cl)c1-c1ccc(Cl)cc1	6.25 (≈ 15.8 µM)	36.3	–	–	57.2	3.62	2.3	–
C[Si]1(C)CCN(NCc2cc(-c3ccc(Cl)cc3)n(-c3ccc(Cl)cc3)n2)CC1	0.39 (≈ 0.875 µM)	86.8	100	0.0069	73.2	84.2	99.8	solubility [11]: 44.3 µM (≈ 19.7 µg/mL); Stability [12]: 100%; solubility [13]: 38 µM (≈ 16.9 µg/mL); solubility [14]: 39.8 µM (≈ 17.7 µg/mL); cytotoxicity at 48 h [7]: 40 to 60%; cytotoxicity at 48 h [8]: 40 to 60%; Stability [15]: 93.1%; solubility [16]: 43.1 µM (≈ 19.2 µg/mL); solubility [17]: 43.2 µM (≈ 19.2 µg/mL)
Clc1ccc(-c2cc(CN3CCCCC3)nn2-c2ccc(Cl)cc2)cc1	1.56 (≈ 4.04 µM)	–	91.7	0.0011	–	–	–	solubility [11]: 43.6 µM (≈ 16.8 µg/mL); Stability [12]: 26%; solubility [13]: 1.49 µM (≈ 0.576 µg/mL); solubility [14]: 11.4 µM (≈ 4.4 µg/mL); Stability [15]: 60.1%; solubility [16]: 45 µM (≈ 17.4 µg/mL); solubility [17]: 44.6 µM (≈ 17.2 µg/mL)
